# An excerpt weighted towards active compounds, which were near 5.3% of everything screened.
# Mdm2 MdmX PPI = inhibitors of human Mdm2-MdmX association, primary screen, cell-based, luminescence, split luciferase, SaOS-2, uHTS. Protein Mdm4 (Homo sapiens) + E3 ubiquitin-protein ligase Mdm2 (Homo sapiens), …. inhibition, % at 8 µM. SaOS-2 split-luciferase Mdm2/MdmX complementation. hit rate 3% among 330,000. AID 485346, 2010;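 active = inhibition of at least 50% at 8 µM in the primary screen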
# Target sequence (O15151 whole entry, looked up): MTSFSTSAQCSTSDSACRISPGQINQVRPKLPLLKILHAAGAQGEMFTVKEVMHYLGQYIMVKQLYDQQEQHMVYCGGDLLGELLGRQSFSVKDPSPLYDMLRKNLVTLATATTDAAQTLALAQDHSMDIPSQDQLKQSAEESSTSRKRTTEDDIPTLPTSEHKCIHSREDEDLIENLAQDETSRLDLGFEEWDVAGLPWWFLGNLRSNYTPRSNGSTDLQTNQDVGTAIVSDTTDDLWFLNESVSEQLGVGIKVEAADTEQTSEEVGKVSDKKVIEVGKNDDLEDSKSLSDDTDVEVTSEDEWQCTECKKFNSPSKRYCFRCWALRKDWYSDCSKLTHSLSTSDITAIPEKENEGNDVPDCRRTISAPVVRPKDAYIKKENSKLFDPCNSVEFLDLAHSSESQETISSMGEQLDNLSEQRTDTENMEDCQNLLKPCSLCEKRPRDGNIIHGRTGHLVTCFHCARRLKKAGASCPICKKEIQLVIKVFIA
# Target sequence (Q00987 whole entry, looked up): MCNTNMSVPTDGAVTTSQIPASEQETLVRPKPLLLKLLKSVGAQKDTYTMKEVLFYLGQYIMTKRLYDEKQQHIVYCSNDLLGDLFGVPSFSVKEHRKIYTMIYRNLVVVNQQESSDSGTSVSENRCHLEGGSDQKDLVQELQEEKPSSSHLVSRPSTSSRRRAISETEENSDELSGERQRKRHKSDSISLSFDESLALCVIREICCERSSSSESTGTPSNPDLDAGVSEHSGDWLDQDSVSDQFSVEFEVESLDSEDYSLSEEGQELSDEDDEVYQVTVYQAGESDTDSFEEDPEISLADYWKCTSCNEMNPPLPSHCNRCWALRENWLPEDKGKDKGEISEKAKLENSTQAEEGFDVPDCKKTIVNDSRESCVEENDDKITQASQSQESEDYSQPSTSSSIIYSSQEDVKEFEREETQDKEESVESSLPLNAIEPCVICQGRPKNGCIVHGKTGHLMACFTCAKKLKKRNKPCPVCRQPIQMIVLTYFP
# Beta cell apopt = inhibitors of cytokine-induced beta cell apoptosis, primary screen, luminescence | INS-1E cytokine-induced death, ATP luminescence, 48 h; percent of positive-control rescue, neutral wells zero | protection from apoptosis, % (test concentration not listed) | hit rate 0.8% among 300,000 | AID 435005, 2010;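 active = Every replicate reaches about 75%, or at least half do and their mean reaches it too, limit read from the data; inconclusive = At least half of replicates reach the limit but their mean does not; inactive = Under half of replicates reach the limit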;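 also: 0% = cytokine-treated negative control wells and 100% = positive control rescue; higher means more ATP so stronger rescue from cytokine killing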
# Calb FLC = C. albicans growth inhibition with fluconazole, primary screen, CaCi-2 strain, Alamar Blue fluorescence; AID 1979, 2009; C. albicans CaCi-2 (fluconazole-resistant clinical isolate) + fluconazole, 48 h; growth inhibition, % (no concentration beside the values); hit rate 0.57% among 300,000;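 active = growth inhibition above about 58% in most replicates, limit read from the data, passing the limit was not always enough; inconclusive = exactly half the replicates above a set limit; inactive = most replicates below a set limit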;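 also: all wells also contain fluconazole at 8 µg/ml as a sub-toxic cotreatment; 0% = median of DMSO wells and 100% = median of geldanamycin control wells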
# CSC inhib = cancer stem cell viability inhibitors, primary screen, luminescence. hit rate 1.1% among 300,000. cancer stem cell-like cells viability. inhibition, % at 7.5 µM. AID 2717, 2010; in the data active = inhibition above about 75%; inconclusive = no clear call, values can overlap the other calls; tested in HMLE shEcad cells
# T cruzi inh = inhibitors of intracellular T. cruzi growth, primary screen, luminescence, NIH3T3 host cells; inhibition, % (no concentration beside the values); T. cruzi beta-gal in NIH3T3, 90 h; hit rate 1.4% among 300,000;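 active = mean inhibition across valid replicates above about 55%, limit read from the data; inconclusive = mean below that limit but half or more replicates reach it; inactive = mean below it, under half of replicates reach it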;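 also: signal also drops with host cell toxicity which is not excluded here; 0% = plate median of DMSO wells and 100% = zero luminescence signal; higher percent means less beta-gal luminescence so fewer parasites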
#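 Material: NIH/3T3 host cells with β-galactosidase reporter T. cruzi; Input: 5,000 host fibroblasts per well; Medium: DMEM, 2% fetal bovine serum; Compound: 50 nL DMSO compound solution per well; Schedule: 3 h host attachment, then at least 90 h co-culture; Detection: luminescent β-galactosidase signal after 60 min lysis.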
# NLRP3 yeast inh = NALP3 inflammasome inhibitors in reconstituted yeast, primary screen, luminescence, uHTS; Yeast reconstituted NLRP3/ASC/caspase-1, beta-gal luminescence, 24 h; inhibition, % at 10 µM; hit rate 0.39% among 330,000; AID 2825, 2010;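 active = inhibition of 50% or more; inactive = inhibition below 50%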;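 also: plate controls were induced DMSO wells for no effect and uninduced yeast grown without galactose for full effect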
# The depositor's hits bear a star; ? = inconclusive; . = not tested or not shown.
SMILES,Mdm2 MdmX PPI,Beta cell apopt,Calb FLC,CSC inhib,T cruzi inh,NLRP3 yeast inh
CCC(C)c1ccc(O)c(NC(=S)NC(=O)c2cccnc2)c1 (stereo not given),37.4,.,81.8*,30.9,-19.6,36.8
COc1cc2c(cc1OC)C(c1ccc(Br)cc1)NCC2 (stereo not given),25.6,-0.1,11.9,-15.5,57.0*,25.8
N/C(=N\OC(=O)Cc1ccccc1)c1ccccn1,-13.4,-11.1,5.2,9.4,-5.1,8.2
Cc1cc(C)n(-c2cc(N3CCN(C(=O)c4cccc(Br)c4)CC3)ccc2[N+](=O)[O-])n1,10.0,5.3,14.4,-9.7,13.8,1.2
Cc1cc(C)c(OCCN(C)Cc2ccccc2)c(Br)c1,-4.5,2.0,10.3,.,57.3*,30.4
CCn1c(SCC(=O)N2CCN(c3ccc(F)cc3)CC2)nc2ccccc2c1=O,8.3,-0.8,14.9,76.9*,19.8,18.7
O=C(NNC(=O)C12CC3CC(CC(C3)C1)C2)c1cnccn1,9.6,0.6,104.0*,4.6,-26.5,12.8
CCCC1(C(=O)OCC)NC(c2ccco2)C2C(=O)N(C)C(=O)C21 (stereo not given),-2.6,-2.4,-25.7,9.5,-0.6,-4.1
CCOC(=O)C1(CCOc2ccccc2)CCN(Cc2cccc3nonc23)CC1,8.1,8.1,47.0,38.9,57.4*,13.4
Cc1ncc([N+](=O)[O-])n1S(=O)(=O)c1cc(Cl)ccc1Cl,8.6,-4.9,-4.0,-1.4,-9.9,-1.3
COc1cc(/C=N\NC(=O)c2ccc(-c3ccccc3)cc2)cc(OC)c1O,12.9,39.3,-8.2,-27.4,-5.7,6.7
O=C(O)c1cccc(N/N=C(\N=Nc2ccccc2)c2ccccc2)c1,21.4,-0.7,-20.3,88.1*,7.7,26.3
CS(=O)(=O)c1ccc(C(=O)OCC(=O)NC23CC4CC(CC(C4)C2)C3)cc1[N+](=O)[O-],49.3,-43.7,-8.5,155.0*,2.5,-6.1
CCCC(=O)NCn1nnc(-c2ccc(Cl)cc2)n1,.,.,6.4,.,1.8,.
Cc1nnc2n1N=C(c1ccc(OC(F)F)cc1)C(C)S2 (stereo not given),18.0,-0.8,-0.4,5.2,-12.1,4.9
Cc1ccc(-n2c(-c3ccccc3)c[n+]3c2CCC3)cc1,-7.0,108.9*,95.9*,-1.1,47.8,17.8
CCOC(=O)c1nn(-c2ccccc2)c(=O)c(C#N)c1C,21.1,-2.2,1.4,15.6,-1.6,-2.4
Cc1ccc(Cl)cc1NC(=S)N(Cc1ccccc1)Cc1cccnc1,-9.1,-4.5,-2.8,-6.9,76.3*,4.0
CN1Cc2cc(C(=O)c3ccccc3O)cnc2NC1=O,23.0,1.3,10.6,-6.7,-6.1,10.4
COc1ccc(-c2nc(CS(=O)CC(=O)NC3CCCCC3C)c(C)o2)cc1OC (stereo not given),1.5,-8.1,13.3,-6.7,-14.3,-11.9
COC(=O)c1ccccc1-c1ccc(/C=N/NC(=O)c2cc3ccccc3o2)o1,20.1,-4.6,13.2,.,16.3,-1.4
Cc1c(O)ccc2c(CN3CCN(Cc4ccccc4)CC3)cc(=O)oc12,-9.2,-3.0,5.4,0.8,56.1*,3.3
Cc1nc2sc(C(c3cccc(F)c3)N3CCCCC3)c(O)n2n1 (stereo not given),-5.2,-4.6,3.4,22.9,1.2,0.3
C/C(=N\Nc1ccccn1)c1ccc2c(c1)OCO2,-16.6,1.6,-18.6,-3.4,11.0,-5.6
CCOCCCNC(=O)CSc1ccccc1,7.8,-1.6,0.3,-12.8,-8.2,-13.8
SMILES,Mdm2 MdmX PPI,Beta cell apopt,Calb FLC,CSC inhib,T cruzi inh,NLRP3 yeast inh
Cc1ccc2c(c1)[C@H]1OCC[C@H]1[C@@H](c1ccncc1)N2,20.3,-1.2,-0.9,1.4,-4.9,20.1
CC(C)c1ccccc1-n1c(SCc2cc(=O)oc3ccc4ccccc4c23)nnc1-c1cccnc1,31.8,10.1,35.1,75.8*,13.7,-9.5
O=C(O)/C=C\C(=O)Nc1ccc(N2CCN(c3ccc(Cl)c(Cl)c3)CC2)cc1,-11.1,5.7,-65.9,85.2*,-43.2,35.7
O=C(Cc1ccc([N+](=O)[O-])cc1)N1N=C2CCCCC2C1(O)C(F)(F)F (stereo not given),13.9,-3.9,7.8,3.5,-12.4,12.0
O=C(N/N=C/c1cc([N+](=O)[O-])ccc1O)c1cc(-c2ccccc2)nc2ccccc12,42.7,116.6*,-14.3,39.0,44.9,13.1
OC1CCN(Cc2cccc(Oc3ccccc3)c2)CC1,7.6,-3.9,-7.4,-12.9,67.6*,14.4
CSc1ccc(S(=O)(=O)Nc2ccc(N3CCOCC3)c(Cl)c2)cc1,-19.9,103.9*,-0.4,3.0,-30.4,14.6
CCC(C)(C)NC(=O)c1ccc(Sc2nncn2C)c([N+](=O)[O-])c1,7.6,-9.8,0.9,-2.7,2.3,7.5
CCCCN(CC)CCCNC(=S)Nc1ccc2nc3n(c(=O)c2c1)CCCCC3,21.8,5.7,-1.0,-6.3,56.0*,21.1
CCOc1ccccc1/C=N/Nc1ccc(Cl)nn1,9.2,6.7,-0.2,-12.7,-5.0,25.2
CC(=O)/C=C\c1cn(-c2ncc(C(F)(F)F)cc2Cl)c2ccccc12,46.2,5.9,-29.1,.,29.9,10.3
CCC1CCCCN1C(=O)c1cc(COc2ccc(-n3cncn3)cc2)on1 (stereo not given),6.7,103.7*,1.5,-13.0,7.3,6.0
COc1cc(NC(=S)N2CCN(S(=O)(=O)c3ccccc3)CC2)cc(OC)c1,19.0,1.3,122.1*,-3.3,.,7.4
CCN1CCN(c2nc3c(c(=O)[nH]c(=O)n3C)n2Cc2ccccc2F)CC1,-3.4,.,-2.1,2.5,-12.4,12.8
O=C(Nc1ccc(-c2nnc3n2CCCCC3)cc1)c1ccco1,0.4,-1.6,-7.3,-2.6,-9.0,-5.9
COc1cc2oc(=O)cc(-c3ccc(-c4ccc(C)cc4)cc3)c2c(OC)c1OC,33.5,.,.,.,.,.
O=C1NC(=O)/C(=C\c2ccccc2OCc2ccccc2)S1,37.9,6.0,?,.,23.4,32.3
COc1ccc(C2(c3ccc(OC)cc3)NC(=O)N(CC(=O)Nc3ccccc3C(F)(F)F)C2=O)cc1,-9.4,2.1,-10.2,-11.4,11.1,12.0
O=C(COC(=O)c1ccc([N+](=O)[O-])cc1)NCCC1=CCCCC1,11.2,-7.4,.,-16.2,.,14.6
Cc1ccc(/C=C/C(=O)NC(=S)Nc2ccccc2C(=O)NC2CCCCC2)cc1,-6.1,5.5,-2.2,1.9,26.3,-3.7
COc1ccc(N2C3=C(CC4=C2CC(C)(C)CC4=O)C(=O)CC(C)(C)C3)cc1,32.7,-8.7,-5.0,69.6,63.6*,1.7

# Screening data as filed in PubChem.
